Assay results as given in ChEMBL document CHEMBL4513216, “Probing the Open Global Health Chemical Diversity Library for Multistage-Active Starting Points for Next-Generation Antimalarials” (ACS Infect Dis, 2020).

Assay: Toxicity liver stage against HepG2, at 10uM
Format: cell-based
Set-up: test concentration 10 uM, cell line HepG2-A16-CD81EGFP
Settings: human, HepG2-A16-CD81EGFP cells; read-out: INHIBITION
How it was run: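 Uninfected HepG2-A16-CD81EGFP cells, 3 × 10^3 per well, 1536-well, plated on prespotted compound at 10 μM final, parasite-free screening media added to match infected plates; puromycin 10 μM positive, DMSO 0.5% negative; run in parallel with 48 h PbLuc assay at 37 °C, 5% CO2; viability by CellTiter-Glo luminescence, normalized to controls.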

| Compound | cytotoxicity at 10 µM |
| --- | --- |
| COCC(=O)N1CCC2(CC1)CCn1c(-c3cccc(OC)c3)cnc12 | -5.21% |
| Cn1cc(CN2CCC3(CC2)CC(=O)Nc2ccccc23)cn1 | 8.49% |
| Cc1cc2nc(SCC(=O)N3CCCCC3)n(C)c(=O)c2[nH]1 | 5.56% |
| C[C@H](NC(=O)Cc1csc(-c2cccc(Cl)c2)n1)C(=O)O | 1.25% |
| COc1ccc2c(ccn2CCN)c1 | -0.73% |
| O=C(NC1CC1)c1ccc2ccc(N3CCN(CC4CC4)CC3)n2c1 | 1.26% |
| Cc1nc(N2CCCC2)nc2c1CN(C(=O)N1CCOCC1)CC2 | 6.17% |
| Cn1cc(CN2CCCn3cnc(COCC4CC4)c3C2)cn1 | -6.66% |
| O=C(CSc1ccccn1)NCc1ccc2c(c1)CCC(=O)N2 | 20% |
| Cc1cccc2c1cnn2CCCNC(=O)c1ccnn1C | 13.4% |
| Cc1nn(C)c(C)c1-c1ccc(=O)n(C(C)C(=O)NC2CCCC2)n1 (stereo unspecified) | 5.97% |
| Cc1ccc(CC2COCCN(Cc3ccccc3)C2)nc1 (stereo unspecified) | 8.3% |
| COc1ccc(C2CNCCN2C(=O)c2cccc3cccnc23)cc1 (stereo unspecified) | -4.48% |
| CNc1ncc(C(=O)N2CCOC(C(=O)N3CCCCCC3)C2)cn1 (stereo unspecified) | -8.29% |
| COCCN(Cc1ccccn1)C(=O)CC1OCCc2sccc21 (stereo unspecified) | -54.8% |
| Cc1cnn(CC(C)NCC(=O)NC2CCOCC2)c1 (stereo unspecified) | 15.6% |
| NC(=O)N1CCC(NCc2cc(Br)ccc2Cl)CC1 | -6.43% |
| N#Cc1c(CN2CCCC2Cn2cccn2)cn2ccccc12 (stereo unspecified) | -4.67% |
| CN(Cc1cc(Cl)cc2cccnc12)CC1CCN(CCO)CC1 | -5.2% |
| Cc1ncncc1C(=O)N1CCCN(Cc2ncc(Cl)n2C)CC1 | 6.45% |
| Cc1ccccc1C(C#N)NC(=O)c1cccc2c1OCCO2 (stereo unspecified) | -3.38% |

| Compound | cytotoxicity at 10 µM |
| --- | --- |
| CC(C)N1CCC(O)(CNC(=O)CC2OCCc3ccccc32)CC1 (stereo unspecified) | 5.02% |
| CS(=O)(=O)c1ccccc1NC(=O)N[C@@H]1c2ccccc2C[C@@H]1O | -42.2% |
| O=C(NCc1nc(C2CC2)no1)N1CCOC(c2ccccc2F)C1 (stereo unspecified) | -53.7% |
| CC(Oc1cc(Cl)cc(Cl)c1)C(=O)NCCS(N)(=O)=O (stereo unspecified) | -11.7% |
| CCN(CC)Cc1ccccc1NCc1c(C)noc1C | -2.04% |
| CN(Cc1nnc(C2CC2)n1C)C1CCN(CCc2ccccc2)C1 (stereo unspecified) | 2.03% |
| CCC(C#N)NC(=O)COC1CCCCC1 (stereo unspecified) | 5.48% |
| CCOc1ccccc1C(CC(=O)N(C)c1ccccc1)NC(C)=O (stereo unspecified) | -8.28% |
| CC(NCC1CCN(CCO)CC1)c1ccc(F)c(Cl)c1 (stereo unspecified) | -9.04% |
| Cn1cc(CNC2CCS(=O)(=O)C2)c(-c2cc3ccccc3o2)n1 (stereo unspecified) | -39.1% |
| COCCn1ccc(NC(=O)CNC(=O)CC(C)(C)C)n1 | 17.3% |
| c1ccc(-c2cnc(CNC3CCc4ncnn4C3)o2)cc1 (stereo unspecified) | -3.78% |
| O=C(CN1CCOc2ccc(Cl)cc21)NCCCn1ccnc1 | -7.49% |
| CC(C)Cc1nc(CN(C)CCOc2ccccc2F)no1 | -0.731% |
| O=S(=O)(NC1CCCCC12OCCO2)c1ccc2c(c1)OCCO2 (stereo unspecified) | -0.839% |
| COCCCN(Cc1ccc(F)cc1Cl)C1CCS(=O)(=O)C1 (stereo unspecified) | 13.7% |
| CC(CCN1CCOCC1)NC(=O)c1cccc(C(F)(F)F)c1F (stereo unspecified) | -44.8% |
| Cn1c(CC2CCS(=O)(=O)C2)nnc1SCCOc1ccccc1F (stereo unspecified) | -6.82% |
| COc1cccc(CN(C)S(=O)(=O)N2CCOCC2)c1 | -8.62% |
| CS(=O)(=O)NCC1CCCCN1C(=O)Nc1cccnc1N1CCCC1 (stereo unspecified) | -3.45% |
| Cc1ccc(S(=O)(=O)NC(=O)c2c(C)noc2C(C)C)cc1C | -9.11% |

| Compound | cytotoxicity at 10 µM |
| --- | --- |
| O=C(NC1CC2(CCN(CCO)CC2)Oc2ccccc21)c1csnn1 (stereo unspecified) | -101% |
| COc1ccc(CCCN2C(=O)O[C@@H]3CN(C4CCOCC4)C[C@@H]32)cc1 | -1.47% |
| CCN(C)CC(=O)N1CCN(Cc2ccccc2)[C@@H]2CS(=O)(=O)C[C@@H]21 | -5.18% |
| N#Cc1ccccc1C(=O)N1C[C@@H](CN2CCOCC2)[C@@H](CO)C1 | -1.06% |
| O=C(NCCc1cccnc1)C1CCCN(Cc2ccco2)C1 (stereo unspecified) | -3.98% |
| Cc1csc(CN(C)C(=O)c2cccc(CCC(C)(C)O)c2)n1 | -2.32% |
| CNc1ncc(CN(C)C(=O)c2ccccc2C2CCNC2)cn1 (stereo unspecified) | 0.272% |
| Cc1ccc(C(=O)N2CCC(c3nccn3Cc3ccncc3)CC2)s1 | 1.2% |
| CCOCc1nc2c(c(N3CCCn4nc(C)cc4C3)n1)CCNCC2 | 11.3% |
| COc1cccc(-c2noc(-c3ccc(NCC(C)C)nc3)n2)c1OC | -12.2% |
| Cc1cnc(C(=O)N2CCN(C(=O)C(C)C)[C@@H]3CS(=O)(=O)C[C@@H]32)cn1 | 7.91% |
| CCC[C@H]1CN(S(C)(=O)=O)C[C@@H]1NC(=O)COC(C)C | -1.09% |
| c1ccc(OCCSC2=NCCN2)cc1 | 1.52% |
| Cc1cc(N2CCN(C(=O)CCc3scnc3C)CC2)cc(C)n1 | -48.4% |
| O=C(CCC1CCN(C2CSCCSC2)CC1)NCC1CCCO1 (stereo unspecified) | 6.5% |
| CC(=O)NCC1CCC2(CCN(c3ncnc4oc(C)nc34)CC2)O1 (stereo unspecified) | 1.32% |
| CC(=O)N[C@@H]1CN(c2nc(C(N)=O)cs2)C[C@H]1c1ccc(C)o1 | -41.2% |
| Cc1nccc(N2CCC(=O)N(Cc3ccc(F)cc3)C(C(C)C)C2)n1 (stereo unspecified) | -0.449% |
| CN(CCc1ccccc1)Cc1cc(C(=O)N2CCCC2(C)C)no1 | -9.18% |
| Cc1ccsc1CN(CCN(C)C)Cc1ccccn1 | -16.1% |
| CCc1c(C)sc(NC(=O)CN2CCN(CC)CC2)c1C(=O)OC | -11.1% |

| Compound | cytotoxicity at 10 µM |
| --- | --- |
| Cc1nc(CN2CCCC2Cn2cncn2)no1 (stereo unspecified) | -7.01% |
| Cc1cc(C)n(-c2ccc(CNCc3ccc(C)o3)cn2)n1 | -6.57% |
| CCc1nccn1C1CCCN(C(=O)c2ccc3c(c2)OCO3)C1 (stereo unspecified) | -12.6% |
| COCc1cccc(CNC(=O)CN2CCCC2c2noc(C)n2)c1 (stereo unspecified) | 0.762% |
| CC(Cn1ccnc1)NC(=O)C1(c2ccc3c(c2)OCCO3)CCCC1 (stereo unspecified) | -2.5% |
| c1ccc(CN2CCCC2Cn2cncn2)nc1 (stereo unspecified) | -10.8% |
| CN1CCOC(CNCc2coc(-c3cccs3)n2)C1 (stereo unspecified) | -3.71% |
| Cc1nc(C)n(CC2CCCCN2CC(=O)NC2CCOCC2)n1 (stereo unspecified) | -9.32% |
| CN(C)C[C@H]1C[C@@H]2CN(C(=O)c3ccno3)C[C@@H]2O1 | -6.32% |
| COc1cccc(CNC(C)c2ccc(-n3ccnc3)cc2)c1OC (stereo unspecified) | -35.1% |
| C[C@@H]1C[C@H]2CN(Cc3nccs3)C[C@H]2O1 | -1.22% |
| O=C(NCc1ccccn1)[C@@]12CCO[C@@H]1CCN(C1CCCC1)C2 | -105% |
| CN1CCO[C@@H]2CN(C(=O)COc3cccc(Cl)c3)C[C@@H]2C1 | -9.58% |
| O=C(c1cccnc1)N1CC[C@H](OCC2CC2)[C@@H]1Cc1cccnc1 | -0.53% |
| Cc1noc(C)c1CN1CCOCC12CCN(c1cnccn1)CC2 | -101% |
| O=C(COC[C@@]12CCC[C@@H]1CN(C1CCCC1)C2)N1CCCC1 | -112% |
| COCCN1C(=O)[C@@H]2CC[C@H]1CN(C(=O)CCc1n[nH]c(C)c1C)C2 | 13.5% |
| Cc1ncc(C(=O)N2C[C@@H]3CC[C@H]2CN(S(=O)(=O)N(C)C)C3)c(C)n1 | 16.9% |
